# Assay results published in the RNAGym collection of RNA variant scans (doi:10.1126/science.aae0568).
# Variants at the floor of the assay were thinned out.
# B1: tRNA (parent)
# chain: GUUCCGUUGGCGUAAUGGUAACGCGUCUCCCUCCUAAGGAGAAGACUGCGGGUUCGAGUCCCGUACGGAACG
# Variants of: B1
# Assay: yeast fitness relative to wild type (ratio to wild type); higher = fitter; tRNA-Arg(CCU), competitive growth, 37 C, YPD
# Method in brief: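 Start and end populations of a pooled competition were compared by 100-nucleotide paired-end sequencing of gene amplicons. The Saccharomyces cerevisiae strains carried tRNA-Arg(CCU) gene variants at the native genomic locus, synthesised with a 3% per-site mutation rate at 69 sites, and competed in YPD at 37°C for 24 hours in six parallel replicates. Darwinian fitness relative to wild type was based on the change in genotype frequencies. Genotypes required ≥ 100 starting reads, and estimates < 0.5 were set to 0.5.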
row,Variant,yeast fitness
1,A14C A21C C29G,≤ 0.5
2,A14C C24U A45U G51C,≤ 0.5
3,U13G G39C A69U,0.625
4,A14C C27A G39A C55U A70G,≤ 0.5
5,A14C A15U C27U U32C U35G,0.584
6,U13G C27A U28A C33U,≤ 0.5
7,A14C C34U G39C G63A,≤ 0.5
8,A14C A20G C27U C62U,≤ 0.5
9,U13G C30A A65U A69C,≤ 0.5
10,A14C G56A A69C,0.578
11,A14C A20C A42G G44A U47C,≤ 0.5
12,U13G U28A C30A A69U,0.554
13,U13G C66U,0.818
14,U13G U53C U64C,≤ 0.5
15,A14C G25C C62U,≤ 0.5
16,A14C A70U,0.679
17,A14C A70C,0.684
18,U13G C33G A40G C60A,≤ 0.5
19,A14C C30A C33G C46U,≤ 0.5
20,A14C G25C C27G C34U U35A G38A G56A U59G,≤ 0.5
21,U13G C22U U28C C31A,≤ 0.5
22,A14C C33G G44C U54G G58C,≤ 0.5
23,U13G C30G A40G,≤ 0.5
24,A14C A21C G39A C49G,≤ 0.5

row,Variant,yeast fitness
1,A14C C22G G25C A42G G44A C61G,≤ 0.5
2,A14C C27G U35C C46G A65G,≤ 0.5
3,U13G U53C G67C,0.771
4,A14C G23A C34A C49G,≤ 0.5
5,A14C A45C G50A,≤ 0.5
6,A14C C22A C46A C66U,≤ 0.5
7,A14C G17A G48C C55U G63U,≤ 0.5
8,A14C G25C A45G G48A,0.534
9,A14C C27U U47C C60G,0.641
10,A14C A15U G18C,0.67
11,U13G C24U U28A A42G,≤ 0.5
12,A14C A15C A21U A57G A65G,≤ 0.5
13,U13G U32A C60A G63A,≤ 0.5
14,A14C C46U U53A,≤ 0.5
15,A14C A20U,0.641
16,A14C C27A U28A A45G,≤ 0.5
17,U13G U19G,1.05
18,A14C C55A G58A,0.55
19,U13G U16C G39C A65G,≤ 0.5
20,A14C G23A C29U U35C C55G,0.627
21,A14C G41A A43C,≤ 0.5
22,A14C A45U,0.717
23,A14C A45C,0.702
24,A14C C31U A36U A69C,0.624

row,Variant,yeast fitness
1,A14C C29A G50A,0.576
2,A14C C55U C61G C62G,0.571
3,A14C C27G C33A A45U G63C A69G,≤ 0.5
4,A14C C22A G67C,≤ 0.5
5,A14C A20U C31A,≤ 0.5
6,A14C A20U C31U,≤ 0.5
7,U13G C29U C33U G67A,≤ 0.5
8,A14C A20U U35C A65G A69U,≤ 0.5
9,A14C C27A C31A A70U,≤ 0.5
10,A14C A65G,0.776
11,A14C C27G A70U,0.54
12,A14C A15U U47G,≤ 0.5
13,A14C C22A U59G C62G,≤ 0.5
14,A14C G17C C27U U47G,≤ 0.5
15,A14C C31G A37U G39C A42C,≤ 0.5
16,A14C C31U G58A C62U,0.609
17,A14C C55A A69C,≤ 0.5
18,A14C G17C U26A G41C G44U,≤ 0.5
19,A14C G50A G63C,0.522
20,A14C C22G G52C A65U,≤ 0.5
21,U13G U28C G38C,≤ 0.5
22,A14C A40C G41C C49U C55A A70U,≤ 0.5
23,U13G C29U G68C,≤ 0.5
24,A14C A37U,0.655

row,Variant,yeast fitness
1,A14C A37C,0.53
2,A14C G58C G68C,≤ 0.5
3,A14C G18A C30U C49A,≤ 0.5
4,A14C C60A,0.589
5,U13G U35C G38A A42U G58C A65U,≤ 0.5
6,A14C G51A,0.714
7,A14C C49G A69C,≤ 0.5
8,A14C A15U U64G C66A,≤ 0.5
9,U13G G38C,0.757
10,A14C G50U,0.708
11,A14C G50A,0.612
12,A14C A69U,0.763
13,A14C A20G C30U,≤ 0.5
14,U13G U19G A57G C62U,≤ 0.5
15,A14C C29A G48A G50A,≤ 0.5
16,A14C A15U U16A G44A A57U,≤ 0.5
17,A14C A36U G68A,≤ 0.5
18,U13G U35C G38A A42U G58C,≤ 0.5
19,A14C A42G G48A,≤ 0.5
20,U13G C49U U59C,≤ 0.5
21,U13G C24U C34A C49U G63A,0.554
22,U13G C62G,0.726
23,U13G C62U,0.92
24,A14C C31U A40G,≤ 0.5

row,Variant,yeast fitness
1,A14C C30A A36G C62U G63A,≤ 0.5
2,A14C A21C C27U C62U A69C,≤ 0.5
3,U13G U28A U53C C55G C66A,≤ 0.5
4,A14C C60U C62U U64A,≤ 0.5
5,A14C C46A U47G,≤ 0.5
6,A14C A21U A40G A65C,0.621
7,A14C C29U G39C U54C,0.678
8,A14C G25C U47A C49U G63C,0.561
9,A14C C49G,0.542
10,A14C C49A,0.562
11,A14C A15G G25C U32A A43C G63A A69C,≤ 0.5
12,A14C A21C C24U A36U A43U G56A G58C C66A,≤ 0.5
13,A14C C27G C46G A65G,0.576
14,A14C A36C,0.564
15,A14C A36U,0.591
16,A14C A36G,0.644
17,A14C G25C C27G C34U U35A G38A U59A,≤ 0.5
18,A14C C29G C30A C62A A69C,≤ 0.5
19,A14C C29U C46A,≤ 0.5
20,A14C A42U,0.524
21,A14C A42G,0.595
22,U13G U16G C31G C49U,≤ 0.5
23,A14C C24A A40G C49A C61G,≤ 0.5
24,A14C C22G U26G,≤ 0.5

row,Variant,yeast fitness
1,U13G C24A A45G,≤ 0.5
2,U13G G39C C46U,0.535
3,A14C G48A G58A,1.04
4,A14C G17U C27U,0.647
5,A14C C27G C60A A65U,≤ 0.5
6,A14C A20C C33G A65G,≤ 0.5
7,U13G G18A G39C A69U,≤ 0.5
8,A14C A15C C27U C29A C34G G39A G50C,≤ 0.5
9,U13G C29U C33U,0.57
10,A14C C30U G50C C66U,≤ 0.5
11,A14C A15G A42G A70U,0.569
12,A14C C62G A70G,0.632
13,A14C C27G A40U A70U,≤ 0.5
14,A14C C34U A37G A69C,≤ 0.5
15,A14C A15U C30U C34G C61A U64A A69U,≤ 0.5
16,A14C A15G G44C C60A,≤ 0.5
17,U13G C46U U53A,≤ 0.5
18,A14C A43G G68C,0.65
19,A14C C29A,0.596
20,A14C A20U C66A,≤ 0.5
21,A14C C24G G52C C55U C66U,≤ 0.5
22,A14C A15C,0.518
23,U13G G38C A42G G56C U59A A70U,≤ 0.5
24,A14C G25C C27G C34U U35A G38A A70G,≤ 0.5

row,Variant,yeast fitness
1,A14C C62A,0.65
2,A14C G18A,0.59
3,A14C A40G C62G G68A,≤ 0.5
4,A14C C34A A37G C62U,≤ 0.5
5,U13G C31U U35A G51A A69U A70G,≤ 0.5
6,A14C A21G C22U U47A G56A,0.622
7,A14C A36G A42C,0.533
8,A14C A20C C33G A65C C66U,0.758
9,A14C G25A C66U,0.541
10,U13G G23C A43C,0.584
11,A14C C24U A40U G44A A70G,≤ 0.5
12,A14C A15C C27U C29A C34G G50C,0.597
13,A14C A57U C62U G67A,0.508
14,A14C A21G C29A C34U,0.612
15,U13G G58C C62U A70U,≤ 0.5
16,A14C G67U,0.678
17,A14C C24U A36G G68C,≤ 0.5
18,A14C C22U C24U A37G,≤ 0.5
19,U13G U32A G48C G51A C61U A69G,≤ 0.5
20,U13G U35A A37G A43U A45C A65C,≤ 0.5
21,U13G G25A,0.973
22,A14C A45C C60G,≤ 0.5
23,A14C C27G,0.574
